Screening results as filed in PubChem.
IDE cell inh = cellular human IDE inhibition. AID 434962. P14735. HEK cells, FAbetaB cleavage, fluorescence polarization. inhibition, % at 5.59 µM. actives 0.41% (n = 320,000);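 active = percent inhibition above the average of all tested compounds plus 3 SD, set per screening campaign, cut at about 16% in these data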;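 note: IDE supplied by intact live HEK cells; FP after avidin binding of uncleaved biotin substrate so inhibition keeps polarization high; 0% = DMSO wells and 100% = 60 µM reference IDE inhibitor Ii1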
CSN deneddyl inh = CSN deneddylation inhibition. Q92905. Purified CSN, SCF-Nedd8-OG deneddylation, fluorescence polarization. inhibition, % at 12.5 µM. actives 0.38% (n = 360,000);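 active = pattern-corrected inhibition above about 35%, with an unprinted fluorescence ratio check between 0.5 and 1.5, limit read from the data, passing the limit was not always enough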;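 note: 0% = enzyme with substrate and 100% = substrate without enzyme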
Target sequence (Q92905 whole entry, looked up, one chain of several): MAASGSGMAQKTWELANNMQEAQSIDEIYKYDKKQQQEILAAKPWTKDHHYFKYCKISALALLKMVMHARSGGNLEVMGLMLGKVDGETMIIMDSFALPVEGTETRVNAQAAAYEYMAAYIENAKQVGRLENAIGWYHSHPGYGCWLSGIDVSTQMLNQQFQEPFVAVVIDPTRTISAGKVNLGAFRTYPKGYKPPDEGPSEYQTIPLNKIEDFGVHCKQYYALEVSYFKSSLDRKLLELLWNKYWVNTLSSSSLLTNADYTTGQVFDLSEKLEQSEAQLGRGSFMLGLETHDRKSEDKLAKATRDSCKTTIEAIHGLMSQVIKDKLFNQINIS
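Test system: purified human Csn5 enzyme expressed in HEK293T cells. Amount: 0.24 nM enzyme. Reagent: SCFSkp2-Nedd8OG substrate at 10 nM final. Schedule: 90 min incubation of compound, enzyme and substrate at room temperature. Detection: fluorescence polarization. Read-out: % inhibition of substrate cleavage by Csn5.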
IDE act = boosts human insulin-degrading enzyme activity in HEK cells; FAbeta-B cleavage, fluorescence polarization; 0% vehicle, 100% cell-free pure enzyme wells; activation, % at 5.96 µM; actives 0.073% (n = 340,000); AID 493087;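 active = activation above the mean of all tested compounds plus 3 SD, set per screening campaign, cut at about 17% in these data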
TPT1 inh = blocks Candida albicans tRNA 2'-phosphotransferase; actives 0.81% (n = 300,000); inhibition, % at 5 µM; recombinant caTPT1, FP RNA substrate dephosphorylation;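 active = inhibition above the mean of all tested compounds plus 3 SD, set per screening campaign, cut at about 24% in these data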;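 note: plate controls were DMSO alone for no effect and ferristatin control at 100 nM for full effect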
HNF4A DNA FP = change in binding of human HNF4 alpha to DNA; P41235; HNF4a-FITC DNA binding, fluorescence polarization, 1 h; activity change, % at 10 µM; actives 0.3% (n = 360,000); in the data active = activity change above about 30%, passing the limit was not always enough
TbMetRS inhib = Trypanosoma brucei MetRS inhibition; inhibition, % at 11.9 µM; purified T. brucei MetRS, ATP depletion, Kinase-Glo luminescence; AID 624268; actives 0.4% (n = 360,000);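 active = inhibition above a per-plate cutoff of the control wells' mean inhibition plus 3 SD, cut at about 5.5% in these data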;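 note: 0% = DMSO wells median and 100% = median of wells with control inhibitor compound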
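Material: parasite MetRS enzyme / Replication: singlicate, one well per compound / Signal: luminescence of leftover ATP / Schedule: 2 h aminoacylation at 25 °C after 15 min preincubation / Medium: HEPES-MgCl2-KCl buffer plus DTT, spermine, BSA, pyrophosphatase / Doses: 11.9 µM single point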
caTPT1 confirm = confirmation of Candida albicans TPT1 inhibitors; recombinant caTPT1, fluorescence polarization, RNase T1 coupled; actives 74% (n = 2,400); shares compounds with TPT1 inh; inhibition, % at 5 µM;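 active = inhibition above the primary screen limit, the mean inhibition of all tested compounds plus 3 SD, cut at about 25% in these data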
RNase T1 inh = RNase T1 inhibition in TPT1 counter-screen. shares compounds with TPT1 inh. RNase T1 cleavage, fluorescence polarization, 1536-well. inhibition, % at 5 µM. actives 83% (n = 2,400). AID 2153;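 active = inhibition above the solvent-only control well mean plus 3 SD, limit set per screening run, cut at about 23% in these data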;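 note: plate controls were DMSO wells with enzyme for no effect and wells without RNase T1 for full effect; inhibitors block cleavage so intact labeled substrate keeps polarization high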
Target sequence (P00651 whole entry, looked up): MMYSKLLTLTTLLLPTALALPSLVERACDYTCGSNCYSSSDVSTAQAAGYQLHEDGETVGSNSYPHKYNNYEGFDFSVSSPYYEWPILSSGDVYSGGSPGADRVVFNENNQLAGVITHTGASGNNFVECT
* hit, by the source's call; x = not tested or not shown. An excerpt weighted towards active compounds, which were near 1.7% of everything screened.

SMILES | IDE cell inh | CSN deneddyl inh | IDE act | TPT1 inh | HNF4A DNA FP | TbMetRS inhib | caTPT1 confirm | RNase T1 inh
CSc1nc(-c2ccccc2)nc(SC)c1C(C)=O | 0.6 | -1.1 | 5.9 | 26.3* | 2.5 | -0.5 | 6.2 | 13.8
CC(NC(=O)CC1Nc2ccccc2NC1=O)c1ccccc1 (stereo not given) | 1.9 | 1.4 | 6.5 | 29.8* | 3.8 | -0.6 | 39.2* | 52.1*
N#Cc1c(N)sc2c1CCN(CCc1ccccc1)C2 | 9.7 | 27.1 | -3.6 | 75.5* | 44.5 | -0.5 | 71.3* | 82.0*
CCc1cc2c(=O)[nH]c(-c3ccncc3)nc2s1 | 3.6 | -1.2 | -0.6 | 28.8* | 4.8 | -0.1 | 3.4 | 6.4
COc1ccc(CCNC(=O)CCCCCn2c(SCC(N)=O)nc3cc4c(cc3c2=O)OCO4)cc1OC | -2.3 | 1.1 | 3.6 | 0.0 | 0.7 | -0.8 | x | x
CSc1nnc(C)c(/C=C/Nc2ccc(F)cc2)n1 | 4.4 | -5.8 | -14.3 | 115.7* | 17.4 | -1.7 | 101.3* | 105.5*
CCN(CC)c1ccc(/C=N/OCC(=O)Nc2cccc(C)c2)cc1 | 3.8 | 18.6 | 2.1 | 33.9* | 30.3 | -1.4 | 43.4* | 56.1*
COc1ccc(S(=O)(=O)NC2CC2)cc1-n1cnnn1 | 3.1 | -7.6 | x | -1.0 | 0.2 | -0.4 | x | x
COCCNC(=O)C(OC(=O)CC1Sc2ccccc2NC1=O)c1ccccc1 (stereo not given) | 0.6 | -1.9 | 0.6 | -1.9 | 0.9 | -0.2 | x | x
CCN(CC)c1ccc(S(=O)(=O)N2CCOCC2)cc1NC(=O)COC(=O)C1=COCCO1 | x | 0.3 | -3.6 | x | 2.0 | -0.1 | x | x
O=C(N/N=C/c1ccc(-c2cccc(C(F)(F)F)c2)o1)c1ccccc1Br | -0.9 | 17.5 | -1.4 | 38.8* | 6.4 | 0.7 | 38.4* | 49.2*
CCN1C(=O)/C(=C/N(C)c2ccccc2)OC1=S | -3.8 | -6.4 | 3.9 | 10.5 | -1.0 | -0.4 | x | x
CCCCN1C(=O)C(O)(CC(=O)c2c(C)coc2C)c2ccccc21 (stereo not given) | -0.7 | 1.6 | 5.8 | -0.8 | -0.1 | -0.9 | x | x
S=C(NCc1ccco1)Nc1ccc(Cl)cn1 | -1.6 | -2.1 | -1.2 | 3.1 | 0.5 | -0.7 | x | x
Nc1nc(-c2ccccc2)c(-c2ccccc2)n1N | 2.3 | 6.7 | 2.9 | 50.9* | 16.6 | -0.2 | 29.1* | 38.1*
O=C(CSc1nc2ccccc2c(=O)[nH]1)c1cccs1 | -1.2 | 0.5 | 1.2 | -2.1 | 2.0 | -0.5 | x | x
Cc1cccc(C)c1NC(=O)C(c1ccccc1)N1CCC(c2ccccc2)CC1 (stereo not given) | x | 0.6 | x | x | -0.5 | -0.7 | x | x
CCC1(CC)NC(=O)N(CC(=O)Nc2sc3c(c2C(N)=O)CCC3)C1=O | 4.2 | 40.9* | 4.8 | 28.1* | 3.4 | -1.6 | 37.5* | 48.4*
CCOc1ccc(C(C)NC(=O)c2ccc3c(c2)NC(=O)C(C)S3)cc1OCC (stereo not given) | 1.3 | -2.9 | 5.2 | x | 0.4 | -0.5 | x | x
CCSc1nnc(CNC(=O)C23CC4CC(CC(C4)C2)C3)n1C1CCCCC1 | -0.9 | -14.9 | 2.9 | 1.4 | 0.6 | -0.6 | x | x
CC(C)N1CCc2c(sc(NC(=O)c3ccc(C(=O)c4ccccc4)cc3)c2C(N)=O)C1 | 2.9 | 8.5 | 0.1 | 35.3* | 7.0 | -0.2 | 30.5* | 48.0*
CC(C)C(=O)NC(=S)/C=C1/N(C)c2ccccc2C1(C)C | 2.1 | 48.0* | 5.8 | 28.0* | 69.2* | -0.3 | 16.9 | 23.9*
CC(C)(C)c1cnnn1-c1ccc(/C=N/Nc2ccc([N+](=O)[O-])cc2)cc1 | 0.6 | 0.8 | -3.4 | 25.7* | 12.4 | -0.6 | 39.6* | 53.0*
N#CCc1cc2ccc3cccc4ccc(c1)c2c34 | -4.6 | -3.5 | 3.2 | -6.1 | -5.0 | 0.3 | x | x
CCOC(=O)c1sc(=NC(=O)c2cccc(OC)c2)n(C)c1C | 4.9 | -4.3 | 4.3 | 63.8* | -1.0 | -1.5 | 5.0 | 5.2
SMILES | IDE cell inh | CSN deneddyl inh | IDE act | TPT1 inh | HNF4A DNA FP | TbMetRS inhib | caTPT1 confirm | RNase T1 inh
COc1ccc2c(c1)[nH]c1c(N3CCSCC3)ncnc12 | 14.2 | -0.2 | -7.5 | 1.7 | -0.4 | 0.1 | x | x
O=S(=O)(NCCc1ccc2c(c1)OCCO2)c1cccs1 | 7.7 | 10.9 | 1.3 | 26.1* | 23.5 | -0.7 | 19.7 | 26.6*
Cc1cc(C(F)(F)F)c2c(n1)sc1c(O)cc(=O)[nH]c12 | 4.1 | -0.5 | 0.6 | -4.7 | 5.2 | -0.6 | x | x
CC(C)(C)c1csc(NC(=O)Cc2cccs2)n1 | 2.4 | 5.0 | -2.3 | 99.5* | -2.4 | -0.9 | 11.3 | 15.2
Cc1ccnc(N/C=C(\C#N)c2nc(-c3cccc(Br)c3)cs2)c1 | 7.8 | -71.6 | -34.0 | 29.5* | -13.1 | -0.1 | 26.4* | 40.4*
C=CCN1C(=O)C2(NNc3ccccc3O2)c2ccccc21 (stereo not given) | 2.4 | 28.6 | 0.2 | 84.6* | 70.9* | -1.3 | 103.3* | 107.3*
CCOc1cc(/C=N\Nc2ccc([N+](=O)[O-])cc2)ccc1OCC(=O)Nc1ccc(C)c(C)c1 | 3.3 | 4.5 | 2.6 | 45.9* | 125.5 | -1.4 | 30.4* | 35.0*
Cc1cc(C(=O)OCC(=O)c2ccc(Br)s2)c(C)o1 | -0.2 | x | x | 30.3* | x | x | 5.6 | 10.0
Cc1cc(C)nc(SCc2cc(=O)c(OC(=O)c3cc([N+](=O)[O-])ccc3Cl)co2)n1 | 5.2 | 4.0 | 2.7 | 1.0 | -3.6 | -1.1 | x | x
Cc1cc(C(=O)OCC(=O)c2ccc(Br)s2)no1 | 7.8 | -0.1 | 2.5 | 1.7 | 3.7 | -0.7 | x | x
COc1cc(/C=C2/C(=O)NN(c3cccc(Cl)c3)C2=O)cc(OC)c1O | 6.3 | 27.6 | -17.9 | 123.8* | -0.7 | -0.7 | 151.2* | 150.3*
CCOCC(=O)Nc1ccc([N+](=O)[O-])cc1OC | -7.2 | -2.4 | 9.5 | 35.9* | -4.4 | -1.9 | 2.8 | 6.4
COC(=O)C[C@H]1CC[C@H](NC(=O)c2cccc(F)c2)[C@@H](CO)O1 | x | 3.3 | x | x | 3.0 | 0.2 | x | x
COc1ccc(/C=N/NC(=O)c2nnn(-c3nonc3N)c2-c2cccc(OC)c2)cc1 | -6.0 | -0.7 | -4.2 | 1.7 | -3.0 | 0.7 | x | x
O=C(NCCNC(=O)c1ccco1)c1cccc(F)c1 | 6.2 | -5.0 | -0.3 | 46.9* | 1.0 | 0.4 | 9.8 | 11.7
